Screens: PubChem BioAssay, several laboratories
DAGLB inhibitor = DAGLB lipase inhibitors, primary screen, biochemical, fluorescence, HTS. inhibition, % at 5.17 µM. HEK293T DAGLB membrane lysate, EnzChek fluorogenic substrate. hit rate 0.059% among 340,000; in the data active means inhibition above about 34%;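 further: 0% = enzyme with vehicle and 100% = wells lacking enzyme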
GRK2 inh = compounds blocking aptamer binding on GRK2 – biochemical, human GRK2, bead flow cytometry, HTS, primary screen | FAM-aptamer displacement from GRK2 | inhibition of aptamer binding, % at 10 µM | hit rate 0.59% among 330,000 | Beta-adrenergic receptor kinase 1 (Homo sapiens), P25098 | AID 488847, 2010;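 active means inhibition of aptamer binding above 40%, roughly 3 SD of noise, on plates passing a quality check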;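 further: median bead fluorescence of bound FAM aptamer so fluorescent compounds give negative values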
NS3 helicase inh = inhibitors of HCV NS3 helicase, primary screen, biochemical, Cy5 molecular beacon fluorescence | Hepatitis C virus NS3 helicase | NS3 helicase DNA unwinding | inhibition, % at 10.9 µM | hit rate 0.56% among 290,000;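 active means inhibition above the mean of all tested compounds plus 3 SD, set per campaign, cut at about 35% in these data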;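 further: 0% = DMSO wells and 100% = thioflavine S control wells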
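Material: hepatitis C virus NS3 helicase domain fragment enzyme; measured by: Cy5 fluorescence, 0 and 60 min reads; control set: DMSO and thioflavine S; incubation: 60 min unwinding reaction at 25 °C after ATP addition; read-out basis: % inhibition from 60/0 min fluorescence ratio, DMSO 0%, thioflavine S 100%; repeats: singlicate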
FID counter = compounds displacing fluorescent DNA intercalator, primary screen, artefact control for HCV NS3 helicase inhibitor project, biochemical, FID fluorescence; DNA fluorescent intercalator displacement; inhibition, % at 7.9 µM; hit rate 0.17% among 290,000; AID 1845, 2009; in the data active means inhibition above about 37%;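 further: 0% = vehicle and 100% = reference compound; higher means more ethidium bromide displaced from hairpin DNA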
GPR7 antag = GPR7 receptor antagonists, primary screen, cell-based, fluorescence, single concentration; hit rate 1.1% among 290,000; Neuropeptides B/W receptor type 1 (Homo sapiens), P48145; GPR7-expressing cells, fluorescence antagonist assay; AID 1861, 2009; inhibition, % at 4.4 µM; in the data active means inhibition above about 16%, passing the limit was not always enough;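 further: cells stimulated with the agonist NPW; 0% = agonist with vehicle and 100% = vehicle without agonist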
Target sequence (P48145 whole entry, looked up): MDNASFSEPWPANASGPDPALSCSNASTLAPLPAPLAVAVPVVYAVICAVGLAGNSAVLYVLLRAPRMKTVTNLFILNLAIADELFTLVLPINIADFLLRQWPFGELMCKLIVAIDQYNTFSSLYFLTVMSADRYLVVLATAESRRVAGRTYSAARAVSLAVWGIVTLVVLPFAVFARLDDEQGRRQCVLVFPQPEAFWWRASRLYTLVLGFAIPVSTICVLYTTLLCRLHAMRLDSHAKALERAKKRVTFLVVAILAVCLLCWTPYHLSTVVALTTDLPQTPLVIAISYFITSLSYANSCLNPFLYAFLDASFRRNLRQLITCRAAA
core dimer inh = inhibitors of HCV core protein dimerization, primary screen, biochemical, TR-FRET, high-throughput; TR-FRET GST/Flag-core106 dimerization, 1536-well; inhibition, % at 5 µM; hit rate 0.33% among 300,000; AID 1899, 2009;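 active means inhibition above the mean of all tested compounds plus 3 SD, set per screening campaign, cut at about 45% in these data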
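assay system = GST-tagged and Flag-tagged HCV core protein residues 1-106 | controls = unlabelled core106 and no-GST-core106 wells | incubation = compound-protein-antibody incubation 4 h at 22.5 °C | probe or stimulus = Eu donor and XL665 acceptor anti-tag antibodies | read-out = % inhibition based on acceptor/donor emission ratio | signal = TR-FRET 671 and 617 nm emission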
GRK2 inh confirm = GRK2 aptamer-displacing inhibitors, retest, confirmation, biochemical, cherry pick 1, bead flow cytometry. shares compounds with GRK2 inh. bead-bound GRK2, FAM-aptamer displacement. aptamer displacement, % at 10 µM. hit rate 4% among 2,000;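 active means aptamer displacement above 40%, near three times the noise of non-fluorescent compounds, on plates passing quality checks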;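 further: negative values mostly reflect intrinsic compound fluorescence rather than true enhancement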
Aptamer quench SP = counter-screen for GRK2 aptamer inhibitors: fluorescent aptamer quenchers | shares compounds with GRK2 inh | Carboxyfluorescein RNA aptamer on beads, flow cytometry quenching; hits give low values | 2,000 tested, under 10 active | fluorescence response (% of DMSO), % at 10 µM;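 active means compounds that quench the bead-bound fluorescent RNA probe, cutting fluorescence to under half of the solvent control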;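 further: counterscreen run without GRK2 so only probe quenching by compound is measured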
GRK2 confirm 2 = GRK2 aptamer-displacing inhibitors, hit retest, confirmation, biochemical, cherry pick 2, bead flow cytometry | 360 tested, under 10 active | inhibition of aptamer binding, % at 10 µM | bead-bound GRK2, FAM-aptamer displacement | shares compounds with GRK2 inh;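 active means inhibition of aptamer binding above 40%, about triple the noise seen with nonglowing compounds, on plates passing quality control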;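 further: negative values mostly come from compounds that fluoresce themselves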
FAM quench CP2 = counter-screen for GRK2 binding hits: quenchers of fluorescent RNA aptamer | shares compounds with GRK2 inh | carboxyfluorescein RNA aptamer beads, flow cytometry quenching; hits give low values | fluorescence response vs DMSO, % at 10 µM | 360 tested, under 10 active | AID 588494;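 active means response vs DMSO under 50%, meaning signal dropped by over half, treated as fluorescence quencher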;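 further: labelled aptamer on streptavidin beads without GRK2 as a quench counter-screen; 100% = bead fluorescence of DMSO wells and lower means quenching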
An asterisk follows results filed as active; x = no result shown. Rows were chosen to be rich in hits. Some 2.2% of all compounds tested hit in one or more screens of this group.

SMILES	DAGLB inhibitor	GRK2 inh	NS3 helicase inh	FID counter	GPR7 antag	core dimer inh	GRK2 inh confirm	Aptamer quench SP	others
COc1ccc2[nH]c3c(c2c1)CCN1C(=O)C(CC(=O)NC(C)(C)C)C[C@H](C(=O)N2CCCCC2)[C@@]31C (some centres undefined)	0	0	x	x	x	x	x	x
COC(=O)C1CC(c2c(OC)cc(OC)cc2OC)=NO1 (centres undefined)	2	0	1	-10	-7	7	x	x	GRK2 confirm 2=17;FAM quench CP2=99
Cc1ccc(C)c(S(=O)(=O)NCCCc2ccccc2)c1	-2	81*	-2	-26	-15	5	0	109
O=C(O)c1ccc(OC(F)(F)C(F)C(F)(F)F)cc1 (centres undefined)	-1	76*	4	0	-6	-2	3	98
C=CCCN(Cc1ccccc1)S(=O)(=O)c1cc(Br)ccc1Br	-16	0	x	x	x	x	x	x
O/N=C1\CCCc2ccccc21	1	0	10	1	-18	-4	x	x
NC(=O)c1ccsc1NC(=O)COC(=O)CNC(=O)c1ccc(F)cc1	0	55*	x	x	x	x	-1	104
COc1ccccc1OC(C)C(=O)Nc1ccccc1C(=O)NCc1cccnc1 (centres undefined)	-6	2	-3	-23	-2	-4	x	x
O=S(=O)(c1ccc(F)cc1)N1CCCNCC1	-2	0	1	-3	-13	-2	-13	104
COc1cc(-c2noc(C)c2-c2ccc3[nH]ccc3c2)cc(OC)c1OC	-4	1	-58	-33	16	3	x	x
CC(=O)c1ccc(OCCCC(=O)Nc2cccc(S(=O)(=O)N3CCCCC3)c2)cc1	-3	0	x	x	x	x	-1	98
C[n+]1c(-c2ccc(C=NNC(=O)c3ccc(C(=O)NN=Cc4ccc(-c5cn6ccccc6[n+]5C)cc4)cc3)cc2)cn2ccccc21	-4	x	x	x	x	x	x	x
CC1(C)NC(=O)N(CCCCOc2ccc(Cl)cc2)C1=O	-1	70*	-4	-6	-1	0	-3	97
Cc1ccc(S(=O)(=O)CCC(=O)NC2CCCCC2)cc1	2	0	x	x	x	x	x	x
Fc1ccc(-c2cn(-c3ccccc3)c3[n+]2CCS3)cc1	1	43*	-5	-5	-13	-5	0	96
Nc1ccc2c(c1)Nc1ccccc1CC2	7	4	-76	0	-8	-18	x	x
O=C(Nc1cccc(-c2ccc(N3CCOCC3)nn2)c1)c1ccc(Cl)cc1	1	2	x	x	x	4	1	96
CCN1CCN(CCCOc2ccc(-c3ccccc3)cc2)CC1	x	30	-41	20	10	2	-8	104
CN(C)CCCn1c(SCc2c(Cl)cccc2Cl)nnc1-c1ccncc1	1	44*	10	4	-9	8	x	x	GRK2 confirm 2=2;FAM quench CP2=99
CCOc1ccccc1N(C)S(=O)(=O)c1ccc2c(c1)CCN2C(=O)CCC(=O)O	1	4	6	-34	-21	2	x	x
CC1=C(C(=O)OCC(C)C)C23C(=O)c4ccccc4C2(O1)OC(N)=C3C#N (centres undefined)	-4	5	3	-21	-7	5	x	x
C=CCn1c(SCC(=O)NCC)nc2sc3c(c2c1=O)CCC3	0	0	2	-17	-15	9	x	x	GRK2 confirm 2=-23;FAM quench CP2=101
CCNc1c(NS(=O)(=O)c2ccc(OC)c(Cl)c2)c(=O)oc2ccccc12	-1	69*	-1	-21	-14	-2	5	101
O=C(CSc1ccccc1)Nc1ccc(Cl)c(S(=O)(=O)N2CCOCC2)c1	-1	21	x	x	x	x	-3	97
O=C(N1CCOCC1)N1CCN(S(=O)(=O)c2cccc([N+](=O)[O-])c2)CC1	-6	1	7	-10	5	0	x	x
SMILES	DAGLB inhibitor	GRK2 inh	NS3 helicase inh	FID counter	GPR7 antag	core dimer inh	GRK2 inh confirm	Aptamer quench SP	others
COc1cccc(NC(=O)Nc2cccn(Cc3ccc(C)cc3)c2=O)c1	4	1	0	-2	-5	13	x	x
CC1C=CCC2C(=O)N(c3cccc(C(=O)Nc4ccc(Br)cc4)c3)C(=O)C12 (centres undefined)	-5	0	-4	-15	2	11	x	x
COc1ccc(-n2nc(C(=O)NCC(=O)NCCN(C)C)c3ccccc3c2=O)cc1	-1	23	6	2	-11	3	3	93
Cc1ccc2nc(SCC3CCCCO3)[nH]c2c1 (centres undefined)	-3	11	-15	-4	4	-1	x	x
Cc1ccc(NC(=O)c2cc(N3C(=O)C=CC3=O)ccc2N2CCOCC2)cc1Cl	5	71*	4	-17	-5	7	-2	101
O=C1c2nccnc2C(=O)N1c1ccc(C(F)(F)F)cc1	-2	57*	-11	6	-8	0	-2	102
Cc1ccc(N2C(=O)[C@@H]3C(C(=O)CN4C(=O)c5ccccc5C4=O)=NN[C@@H]3C2=O)c(C)c1	x	41*	4	-20	-1	0	3	100
COc1ccc(N2CCN(S(=O)(=O)c3ccc(-c4cc(C)no4)s3)CC2)cc1	4	2	6	-2	18	8	x	x
Cc1cc(=O)oc2c(CN3CCCC3)c(O)c(Cl)cc12	-2	7	3	-5	1	1	x	x
O=C(CN1CCc2ccccc2C1)Nc1ccccc1C(F)(F)F	-10	48*	-4	-20	-7	9	4	93
COc1ccc(/C(O)=C2/C(=O)C(=O)N(CCN(C)C)C2c2ccc(OC)c(OC)c2)c(C)c1 (centres undefined)	3	71*	-3	2	-10	1	-3	114
